# UCH37 inh – blocks the human deubiquitinase UCH37. inhibition, % (test concentration not listed). AID 588478. Q9Y5K5. purified proteasome/UCH37, Ub-AMC cleavage fluorescence. 330,000 compounds, 0.33% hits;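 active means mean inhibition over replicate wells above about 20%, limit read from the data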;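 further: 0% = compound-free wells with enzyme and 100% = wells lacking proteasome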
#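 Material: human UCH37 enzyme supplied as purified proteasome complex. Measure: % inhibition of Ub-AMC cleavage fluorescence. Medium: pH 7.4 Tris-HCl (50 mM) with ovalbumin, ATP-MgCl2, DTT. Times: 30 min preincubation with enzyme, 25 min cleavage at room temperature. Detection: AMC fluorescence intensity at 355/460 nm.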
# GRIN3A LBD mod – NR3A (human) ligand-binding domain modulation; NR3A LBD differential scanning fluorimetry, Tm shift; 0% = protein alone, 100% = glycine-bound protein; Tm shift relative to glycine control, % at 25 µM; 340,000 compounds, 2.5% hits; AID 1259313;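 active means melting temperature shift of at least 10% of the positive control shift, at one fixed dose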
# PAFAH1B3 inh – PAFAH1B3 (human) inhibition. AID 492972. Q15102. 340,000 compounds, 0.28% hits. inhibition, % at 3.39 µM. recombinant PAFAH1B3, FP-rhodamine probe, fluorescence polarization;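 active means inhibition above the screen-wide average of all tested compounds plus 3 SD, cut at about 25% in these data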;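 further: 0% = enzyme with DMSO only and 100% = wells lacking PAFAH1B3 protein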
# Target sequence (Q15102 whole entry, looked up): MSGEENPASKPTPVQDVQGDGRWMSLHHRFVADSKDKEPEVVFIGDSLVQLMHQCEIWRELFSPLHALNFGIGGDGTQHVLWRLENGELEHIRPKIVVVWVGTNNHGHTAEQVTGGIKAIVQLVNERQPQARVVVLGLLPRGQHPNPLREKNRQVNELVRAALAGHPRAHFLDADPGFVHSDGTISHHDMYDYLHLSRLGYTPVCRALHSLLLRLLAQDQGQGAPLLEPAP
# PAFAH1B2 FP inh – inhibitors of human PAFAH1B2; P68402; recombinant PAFAH1B2, FP-rhodamine activity probe, fluorescence polarization; inhibition, % at 3.39 µM; 340,000 compounds, 1.2% hits; AID 492953;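 active means inhibition above the mean of all tested compounds plus 3 SD, cut at about 24% in these data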;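 further: 0% = enzyme with DMSO and 100% = wells lacking PAFAH1B2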
# Target sequence (P68402 whole entry, looked up): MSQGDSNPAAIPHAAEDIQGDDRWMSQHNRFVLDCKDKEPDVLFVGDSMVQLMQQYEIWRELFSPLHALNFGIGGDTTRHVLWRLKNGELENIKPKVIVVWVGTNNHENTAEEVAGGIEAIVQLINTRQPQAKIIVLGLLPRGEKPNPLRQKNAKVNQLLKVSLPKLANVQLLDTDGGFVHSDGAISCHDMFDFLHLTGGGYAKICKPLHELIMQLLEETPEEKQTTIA
# pPAFAH inh – pPAFAH (human) enzyme inhibition; Q13093; recombinant pPAFAH, FP-rhodamine probe fluorescence polarization; inhibition, % at 3.39 µM; 330,000 compounds, 1.5% hits; AID 463082;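 active means inhibition above the mean inhibition across the screen plus 3 SD, cut at about 25% in these data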;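 further: inhibitors block binding of the rhodamine activity-based probe so polarization drops; 0% = enzyme with DMSO and 100% = wells lacking pPAFAH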
# PAFAH2 FP inh – PAFAH2 (human) inhibition; Q99487; recombinant PAFAH2, FP-rhodamine activity probe, fluorescence polarization; inhibition, % at 3.39 µM; 340,000 compounds, 0.99% hits;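 active means inhibition above the mean over all tested compounds plus 3 SD, cut at about 30% in these data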;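 further: inhibitors block probe labeling of enzyme so polarization drops; 0% = enzyme with DMSO and 100% = wells lacking PAFAH2 protein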
# * marks the source's active call; other numbers are inactive results; · = no result given; ! = not confirmed by another sample. This is a sample that favours compounds with a hit; in the whole collection about 4.8% have one here.
SMILES,UCH37 inh,GRIN3A LBD mod,PAFAH1B3 inh,PAFAH1B2 FP inh,pPAFAH inh,PAFAH2 FP inh
Cc1ncc(CO)c(C=NNC(=S)Nc2ccc(F)cc2)c1O,-74,·,·,·,·,·
O=C(CCN1C(=O)/C(=C/c2cccs2)SC1=S)Nc1ccccc1O,2,15*,-5,3,-3,3
O=C1OCCC1Sc1nc2ccccc2c(=O)n1Cc1ccccc1 (centres undefined),5,0,6,3,2,-1
Cc1[nH]c2ccccc2c1/C=N/Nc1nc(Nc2ccc(F)cc2)nc(N2CCOCC2)n1,·,-3,11,20,10,-1
O=C(CCC1CCCCC1)NCCS(=O)(=O)N1CCN(c2ccc(F)cc2)CC1,4,14*,3,10,3,5
S=C(Nc1ccc(-c2nc3ccccc3[nH]2)cc1)Nc1cccnc1,-9,37*,-25,-9,1,-40
CC1=CN(S(=O)(=O)c2ccc(C)cc2)C[C@@H]2c3ccccc3N(S(=O)(=O)c3ccc(C)cc3)[C@H]12,2,17*,1,1,3,-4
CCCC(=NNC(=O)c1nnn(-c2nonc2N)c1CN1CCCCC1)c1ccccc1,2,·,·,·,·,·
C[C@H](NC(=O)OCc1ccccc1)C(=O)N[C@@H](Cc1c[nH]c2ccccc12)C(=O)O,0,-1,0,25*,0,2
CC(C)(C)c1ccc(OCC(=O)O)cc1,4,1,3,7,-3,-12
CCOc1ccccc1NC(=O)CCC(=O)Nc1nnc(C2CCCCC2)s1,5,15*,8,3,0,0
CC(=O)Nc1ccc(-c2csc(Nc3ccc(Cl)cn3)n2)cc1,-2,26*,10,5,4,1
O=C(N/N=C/c1cccc([N+](=O)[O-])c1)c1c[nH]c2ccccc12,·,27*,1,6,5,4
O=C(/C=C/c1ccccc1)NC(=S)Nc1ccccc1C(=O)NC1CCCCC1,2,25*,-5,-3,-2,3
Cc1ccc(Nc2nc(N/N=C/c3c[nH]c4ccccc34)nc(N3CCOCC3)n2)cc1,·,29*,15,3,18,1
COc1ccc(NC(=O)Cn2nnc(-c3ccccc3NC(=O)c3cccs3)n2)cc1,-2,10*,-10,-5,1,-29
COC(=O)N1C(=O)[C@@](Cc2ccccc2)(c2ccccc2)N1C(=O)OC,6,4,4,-4,6,3
Cc1cc(C(=O)NN=Cc2cc(N=Nc3ccccc3)ccc2O)n[nH]1,13,·,·,·,·,·
CC(=NN1CCN(Cc2ccccc2)CC1)c1ccc(Br)cc1,2,·,·,·,·,·
COc1cc(/C=C/c2[nH]c(=O)[nH]c(=O)c2[N+](=O)[O-])cc([N+](=O)[O-])c1O,21*,0,6,6,19,1
N#C/C(=N\Nc1ccc(Cl)cc1)C(=O)c1ccsc1,·,9,9,9,33*,19
Cc1nn(-c2ccccc2)c2c1CC(=O)Nc1ccccc1-2,·,0,15,31*,·,-4
Cc1ccc(S(=O)(=O)N2CCN(CC(=O)NN=Cc3ccc(Cl)c([N+](=O)[O-])c3)CC2)cc1,2,·,·,·,·,·
CC(C)c1ccc(S(=O)(=O)/N=C2\C=C(NS(=O)(=O)c3ccccc3)C(=O)c3ccccc32)cc1,9,1,-2,23,26*,26
O=C(O)COc1ccccc1C(Nc1ccccn1)c1cc(Cl)c2cccnc2c1O (centres undefined),3,-2,3,2,32*,29
SMILES,UCH37 inh,GRIN3A LBD mod,PAFAH1B3 inh,PAFAH1B2 FP inh,pPAFAH inh,PAFAH2 FP inh
O=C(CN1C(=O)NC2(CCCC2)C1=O)N1CCN(S(=O)(=O)c2ccccc2Br)CC1,2,-2,3,1,-6,-2
O=C(/C=C/c1c(Cl)cccc1Cl)Nc1ccncc1,-1,27*,4,-5,-5,-3
Cc1c(NC(=O)CSc2ccc(Cl)cc2)cccc1-c1nc2cc(Cl)ccc2o1,·,18*,-12,-6,5,-10
CC(=O)Nc1cccc(/C(C)=N/NC(=O)c2ccc(Cl)cc2Cl)c1,·,0,1,7,-1,-5
Cn1c(NCc2ccco2)nc2c1c(=O)n(Cc1ccc(Cl)cc1)c(=O)n2C,2,15*,3,3,-4,1
Nc1nnc(CC(=O)NN=Cc2ccc(-c3ccccc3)o2)s1,-2,·,·,·,·,·
COc1ccccc1OCc1ccc(C(=O)N2CCCCC2)o1,0,0,2,1,-3,0
Cc1ccc(NC(=O)c2nc[nH]c2C(=O)NCCCCCCNC(=O)c2[nH]cnc2C(=O)Nc2ccc(C)cc2)cc1,1,20*,-10,-6,-1,-2
CC(C)NC(=S)NN=C1CCCCC1C1CCCCC1 (centres undefined),4,·,·,·,·,·
Nc1nonc1-n1nnc(C(=O)NN=Cc2ccoc2)c1CSc1ccc(Cl)cc1,2,·,·,·,·,·
c1cncc(-c2nc3ccccc3[nH]2)c1,2,2,10,7,2,4

# Screens deposited in PubChem by several laboratories.
